An excerpt weighted towards active compounds, which were near 3% of everything screened.
Myeloid diff MLP: induction of myeloid progenitor differentiation, primary screen, cell-based, flow cytometry, MLPCN library; AID 624256, 2012; ER-HoxA9 myeloid progenitors, lysozyme-GFP differentiation; calls only at 10 µM; actives 1% (n = 360,000);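 active means normalized GFP-positive differentiation at or above the plate's own cutoff, the solvent-only control mean plus 3 SD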;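 further: cells exposed to compound for four days before flow analysis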
SENP1 FRET inh: human SENP1 catalytic domain inhibitors, primary screen, biochemical, FRET, uHTS; actives 0.21% (n = 360,000); recombinant SENP1 catalytic domain, CyPet-SUMO1-YPet FRET cleavage; AID 624204, 2012; Sentrin-specific protease 1 (Homo sapiens), Q9P0U3; inhibition, % at 10 µM;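 active means inhibition at least 30% at 10 µM, raw YFP signal under a set limit, fluorescence ratio 0.5 to 1.5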
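Material: hSENP1 catalytic domain, recombinant; medium: Tris pH 8 with BME, BSA, NP40 and catalase; compound: single concentration of 10 µM compound, 0.5% DMSO final; technique: FRET read of cyan and yellow fluorescence; timing: 50 min enzyme reaction, room temperature, light-protected; reagent: SFCypet-SUMO1-SFYpet substrate at 25 nM; control set: no-enzyme low, enzyme-DMSO high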
Pemphigus Ab inh: inhibitors of pemphigus antibody binding to DSG3, primary screen, biochemical, bead-based, flow cytometry, scFv-GFP; actives 0.48% (n = 310,000); binding (percent of control), % at 10 µM; Desmoglein-3 (Homo sapiens), P32926; AID 588358, 2011; DSG3-coupled beads, scFv-anti-DSG3-GFP binding; hits give low values;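 active means binding more than 3 SD below its plate's average and above zero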;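 further: hits lower antibody fragment binding to DSG3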
Target sequence (P32926 whole entry, looked up, the tested form may be a part): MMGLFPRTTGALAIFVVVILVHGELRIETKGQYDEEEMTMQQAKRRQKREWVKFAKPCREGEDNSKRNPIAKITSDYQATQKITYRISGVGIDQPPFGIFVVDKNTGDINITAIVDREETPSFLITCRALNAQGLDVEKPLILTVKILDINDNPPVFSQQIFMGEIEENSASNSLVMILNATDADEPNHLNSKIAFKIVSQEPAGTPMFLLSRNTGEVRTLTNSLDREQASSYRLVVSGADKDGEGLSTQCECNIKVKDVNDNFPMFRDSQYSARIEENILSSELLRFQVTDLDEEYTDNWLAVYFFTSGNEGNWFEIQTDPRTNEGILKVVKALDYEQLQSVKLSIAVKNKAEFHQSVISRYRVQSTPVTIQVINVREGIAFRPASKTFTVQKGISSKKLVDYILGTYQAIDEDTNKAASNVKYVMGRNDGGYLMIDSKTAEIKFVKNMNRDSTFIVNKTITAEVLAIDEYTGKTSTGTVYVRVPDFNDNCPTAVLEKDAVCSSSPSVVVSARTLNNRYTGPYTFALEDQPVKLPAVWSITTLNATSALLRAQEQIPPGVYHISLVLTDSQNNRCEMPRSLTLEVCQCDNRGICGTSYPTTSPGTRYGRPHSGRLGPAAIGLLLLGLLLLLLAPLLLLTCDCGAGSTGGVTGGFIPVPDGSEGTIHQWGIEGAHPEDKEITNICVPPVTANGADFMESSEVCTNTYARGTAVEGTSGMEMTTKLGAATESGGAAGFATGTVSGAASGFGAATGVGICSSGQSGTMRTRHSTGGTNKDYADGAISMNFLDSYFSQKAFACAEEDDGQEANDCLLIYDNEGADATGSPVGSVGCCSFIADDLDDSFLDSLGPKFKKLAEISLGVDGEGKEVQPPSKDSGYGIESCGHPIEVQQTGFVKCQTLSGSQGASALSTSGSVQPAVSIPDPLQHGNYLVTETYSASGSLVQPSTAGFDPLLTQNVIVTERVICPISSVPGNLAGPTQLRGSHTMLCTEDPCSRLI
H9c2 protect: cardioprotection against H2O2-induced cell death, primary screen, uHTS, H9c2 cells, ATPLite luminescence. H9c2 cardiomyocytes, H2O2 injury protection, 2 h. protection from H2O2 cell death, % at 20 µM. actives 0.63% (n = 360,000);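 active means compounds giving at least 50% protection of heart cells from peroxide-induced death in the single-dose screen, raw or plate-pattern-corrected value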
HNF4A DNA FP: change in binding of human HNF4A to DNA, primary screen, biochemical, fluorescence polarization, FITC-DNA | Hepatocyte nuclear factor 4-alpha (Homo sapiens), P41235 | AID 1224865, 2016 | 1 h | actives 0.3% (n = 360,000) | activity change, % at 10 µM; in the data active means activity change above about 30%, passing the limit was not always enough
Granule exo inh: LAMP-1 surface exposure blockers, TALL-104 cells – cell-based, flow cytometry, MLPCN library, primary screen; actives 0.66% (n = 360,000); TALL-104 LAMP-1 surface exposure; cells stimulated with thapsigargin and PMA; inhibition, % at 10 µM;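 active means inhibition above about 55%, limit read from the data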
Myeloid diff: inducers of myeloid progenitor differentiation, confirmation, cell-based, GFP/Mac1 flow cytometry, cherry pick 01. actives 2% (n = 2,300). ER-HoxA9 myeloid progenitors, GFP/Mac1 double-positive flow. calls only. shares compounds with Myeloid diff MLP;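 active means share of green or green-and-red cells above 9 and 9% in run 1 or 4 and 3% in run 2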
GFP autofluor: compound fluorescence in myeloid differentiation counter-screen; shares compounds with Myeloid diff MLP; actives 7.4% (n = 2,300); ER-HoxA9 myeloid progenitors, no estrogen, GFP autofluorescence flow cytometry; vehicle wells 0%, positive control 100%; fluorescence response, % (concentration not given with the values);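 active means over 5% cells positive for green fluorescent reporter, or over 2% positive for both it and APC stain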
Numbers stand for hits; - = inactive; ? = inconclusive; . = no result shown; + = active, no number; ! = repeats disagree.

SMILES	Myeloid diff MLP	SENP1 FRET inh	Pemphigus Ab inh	H9c2 protect	HNF4A DNA FP	Granule exo inh	Myeloid diff	GFP autofluor
COc1cccc(-c2nnc3sc(-c4ccccc4)nn23)c1	-	-	-	-	-	-	.	.
O=C(Nc1ccc2c(c1)OCO2)C1CCN(S(=O)(=O)c2ccc3c(c2)OCCO3)CC1	-	-	-	-	-	-	-	-
CCOC(=O)Nc1nc(C)c(C(=O)c2ccc(Cl)cc2)s1	-	-	-	-	-	-	-	-
O=C(NCCN1CCOCC1)N1CCOCC1	-	-	-	-	-	-	-	-
CC(C)(C)[C@H]1COC(=O)[C@H](NC(=O)OCC2c3ccccc3-c3ccccc32)C/C=C\C[C@@H](CC(=O)N[C@@H](CO)Cc2ccccc2)C(=O)N1	-	-	-	-	-	-	.	.
NC(=O)c1nc(-c2cccs2)nc2c1[nH]c(=O)n2-c1ccc(F)cc1	-	-	-	-	-	-	.	.
COC(=O)c1sc2ccccc2c1-n1cccc1C(=O)C(=O)Nc1ccccc1	-	-	-	-	-	-	-	-
O=C(CCCn1c(=S)[nH]c2ccccc2c1=O)NCCSCc1ccccc1	-	-	-	-	-	-	.	.
CCN(C(=O)C1CC1)C1CCS(=O)(=O)C1 (centres undefined)	-	-	-	-	-	-	.	.
COc1ccc(-n2c(=S)[nH]c3cc(C(=O)NCc4ccco4)ccc3c2=O)cc1OC	-	-	-	-	-	-	.	.
Cc1oc2cc(O)cc(C)c2c(=O)c1-c1cnn(-c2ccccc2)c1	-	-	-	-	-	-	.	.
COc1ccc(-c2cnc3c(NC(C)=O)cc(-c4ccccc4OC)cn23)cc1OC	?	-	.	-	-	?	.	.
CCc1nc(N)c(C#N)c(-c2ccc(F)cc2)c1C	-	-	-	-	-	-	.	.
COc1ccc(S(=O)(=O)N2CCOCC2)cc1NC(=O)c1sccc1C	-	-	-	-	-	-	.	.
Cc1ccc(S(=O)(=O)NCCC(=O)N2CCN(Cc3ccccc3)CC2)cc1	+	-	?	-	-	-	-	-
Nc1nc(SCc2ccccc2)c2ncn(C3CCCO3)c2n1 (centres undefined)	-	-	.	-	-	-	-	-
O=Cc1ccc(O)cc1O	-	-	-	-	-	-	.	.
O=C(CSc1nc(-c2ccccc2Cl)ns1)Nc1ccc2c(c1)OCO2	+	-	-	-	-	-	-	-
C[C@@H]1CN([C@@H](C)CO)C(=O)CCCn2cc(nn2)CO[C@H]1CN(C)S(=O)(=O)c1ccc(Oc2ccccc2)nc1	-	-	.	-	-	-	.	.
Cc1nn(C)c(C)c1NC(=O)CSc1nnc(C)n1-c1ccccc1	+	-	-	-	-	-	-	-
C#CC[N+](CC)(CC)CC#Cc1cccc(Cl)c1	+	-	-	-	-	-	-	-
CNC(=S)NNC(=O)c1oc2nc(-c3ccccc3)cc(C)c2c1N	-	-	-	-	-	-	.	.
CCC(C(=O)N1CCN(Cc2ccc3c(c2)OCO3)CC1)n1c(=O)[nH]c2ccccc2c1=O (centres undefined)	-	-	-	-	-	-	.	.
COc1ccc(CCNC(=O)Cn2cnc3ccccc3c2=O)cc1OC	-	-	-	-	-	-	.	.
CC(=O)Cc1cc(=O)c2c(C)cc(O)c(C3OC(CO)C(O)C(O)C3O)c2o1 (centres undefined)	-	-	-	-	-	-	-	-
SMILES	Myeloid diff MLP	SENP1 FRET inh	Pemphigus Ab inh	H9c2 protect	HNF4A DNA FP	Granule exo inh	Myeloid diff	GFP autofluor
CCc1nc(OCc2ccccc2)c2sc3nc4c(cc3c2n1)COC(C)(C)C4	-	-	-	-	-	-	-	-
Cn1c(=O)oc2cc(S(=O)(=O)N3CCCC(C(=O)NCc4cccs4)C3)ccc21 (centres undefined)	-	-	-	-	-	-	-	-
CCC1(c2ccccc2)NC(=O)N(CC(=O)Nc2cccc(C#N)c2)C1=O (centres undefined)	+	-	-	-	-	-	-	-
CCOc1ccccc1NC(=O)CCNS(=O)(=O)c1ccccc1	+	-	-	-	-	-	-	-
Cc1ccc(C(=O)OCC(=O)NCc2cccc(Cl)c2)cc1S(=O)(=O)N1CCCCC1	-	-	-	-	-	-	.	.
N#CCC(=O)Nc1ccc(C(=O)NCCC(c2ccccc2)c2ccccc2)cc1	+	-	-	-	-	-	-	-
COc1ccc2sc3c(=O)[nH]c4ccccc4c3c2c1	+	-	-	-	-	-	-	-
O=C1COc2ccc(C(=O)/C=C/c3ccccc3)cc2N1	-	-	-	-	-	-	-	-
Cc1cccc(Cn2c(NCCO)nc3c2c(=O)n(C)c(=O)n3C)c1	+	-	-	-	-	-	-	-
CCOc1ccccc1-n1c(SCC(N)=O)nnc1-c1ccccc1	-	-	-	-	-	-	-	-
CCN(CC)c1ccc(N=C2C(=O)Nc3ccccc32)cc1	-	-	-	-	-	-	-	3.7
Cc1cn(CC(=O)c2ccccc2)c2ccccc12	-	-	-	-	-	-	.	.
CC(C)(C)c1nn(-c2ccccc2)c2nc(Cl)c(C=O)cc12	-	-	-	-	-	-	.	.
CC(=O)Oc1ccc(-c2csc(Nc3ccc(S(N)(=O)=O)cc3)n2)cc1	-	-	-	-	-	-	.	.
CC(=O)Nc1ccc(NC(=O)c2nc(-c3ccccc3)oc2C)cc1	-	-	-	-	-	-	.	.
O=C(NCCOC(=O)c1c(F)cccc1Cl)c1c(F)cccc1Cl	-	-	-	-	-	-	.	.
COC(=O)C1(C(=O)OC)C[C@H](c2cccs2)N(Cc2ccccc2OC)[C@@H]1c1ccc(F)cc1	-	-	.	.	-	-	.	.
CCCCn1c2c(c(=N)c3c1CCC3)CCC2	-	-	-	-	-	-	-	-
Cc1ccc(NC(=O)N2CCCC2C(=O)NCC2CCCCC2)cc1 (centres undefined)	-	-	-	-	-	-	.	.
O=C(NNC1=C(C(=O)C(F)(F)F)CCC1)c1ccccc1Cl	-	-	-	-	-	-	.	.
COCCCNc1nc2cc(OC)c(OC)cc2c2nc(-c3ccccc3)nn12	+	-	-	56.4	-	-	-	-
